Test results from ChEMBL document CHEMBL1145019, “The power of visual imagery in drug design. Isopavines as a new class of morphinomimetics and their human opioid receptor binding activity” (J Med Chem, 2003).
Active and inactive are the calls of the source. No cut-off for these calls is given here.

Columns and labels:
[1] = molecular target: Delta-type opioid receptor (Homo sapiens, UniProt P41143); assay: In vitro binding affinity against cloned human Opioid receptor delta 1 expressed in HEK 293S cells; assay type: cell-based, HEK293
Sequence of Delta-type opioid receptor (P41143 whole entry): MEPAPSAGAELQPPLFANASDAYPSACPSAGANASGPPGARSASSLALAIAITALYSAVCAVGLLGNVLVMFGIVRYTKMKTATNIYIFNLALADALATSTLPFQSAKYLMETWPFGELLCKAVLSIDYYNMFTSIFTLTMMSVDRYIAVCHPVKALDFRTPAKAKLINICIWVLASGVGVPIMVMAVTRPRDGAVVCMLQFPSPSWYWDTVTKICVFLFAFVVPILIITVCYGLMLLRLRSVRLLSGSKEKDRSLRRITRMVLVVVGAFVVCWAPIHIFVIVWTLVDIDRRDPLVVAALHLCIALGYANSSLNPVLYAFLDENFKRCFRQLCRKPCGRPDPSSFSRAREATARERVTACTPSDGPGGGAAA
Method in brief: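 Compounds tested at 5 or 10 concentrations in duplicate, in 50 mM Tris, 3 mM MgCl2, 1 mg/mL BSA, pH 7.4. Bound radioactivity measured at equilibrium by filtration. Nonspecific binding defined with 10 µM naloxone. IC50 from a two-parameter logistic fit.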

[2] = molecular target: Kappa-type opioid receptor (Homo sapiens, UniProt P41145); assay: biochemical; assay type: cell-based, HEK293
Sequence of Kappa-type opioid receptor (P41145 whole entry): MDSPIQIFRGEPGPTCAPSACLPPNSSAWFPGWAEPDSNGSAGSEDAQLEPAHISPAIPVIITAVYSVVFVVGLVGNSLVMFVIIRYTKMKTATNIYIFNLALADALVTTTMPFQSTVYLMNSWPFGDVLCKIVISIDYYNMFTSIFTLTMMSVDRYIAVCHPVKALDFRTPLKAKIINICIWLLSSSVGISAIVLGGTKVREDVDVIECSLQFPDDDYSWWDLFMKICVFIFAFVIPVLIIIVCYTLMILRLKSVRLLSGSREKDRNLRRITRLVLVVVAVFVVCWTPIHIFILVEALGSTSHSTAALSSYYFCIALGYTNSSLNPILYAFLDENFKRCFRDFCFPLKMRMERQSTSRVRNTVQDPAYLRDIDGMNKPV

Mu-type opioid receptor [3] = molecular target: T1, Mu-type opioid receptor (Homo sapiens, UniProt P35372); assay: biochemical; assay type: cell-based, HEK293
T1 sequence (P35372 whole entry): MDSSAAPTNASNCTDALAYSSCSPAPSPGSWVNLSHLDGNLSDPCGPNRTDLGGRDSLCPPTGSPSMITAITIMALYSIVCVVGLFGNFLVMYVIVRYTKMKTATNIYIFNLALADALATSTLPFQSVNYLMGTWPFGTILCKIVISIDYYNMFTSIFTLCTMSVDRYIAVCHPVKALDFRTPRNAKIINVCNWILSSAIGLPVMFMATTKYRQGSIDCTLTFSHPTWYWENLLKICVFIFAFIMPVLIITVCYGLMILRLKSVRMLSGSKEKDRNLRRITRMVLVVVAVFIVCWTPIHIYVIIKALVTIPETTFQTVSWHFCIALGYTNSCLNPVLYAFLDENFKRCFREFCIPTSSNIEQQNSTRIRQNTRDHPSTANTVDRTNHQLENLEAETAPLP

[4] = Selectivity of mu IC50 to that of delta IC50 was calculated; NA means Insufficient binding potency
Method in brief: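 Ratio = delta IC50 / mu IC50, from radioligand displacement on HEK-293S P2 membranes expressing human receptors. […] Tris 50 mM, MgCl2 3 mM, BSA 1 mg/mL, pH 7.4. Filtration at equilibrium; 10 µM naloxone defined nonspecific binding. IC50 from logistic fits.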

Mu-type opioid receptor [5] = molecular target: T1, Mu-type opioid receptor; assay: Tested for effective concentration against cloned human Opioid receptor mu 1
Method in brief: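 GTP[γ]35S binding using HEK-293S membranes expressing hμ (0.2 pmol/mg protein). Filtration after 1 h. Stimulated binding defined with 30 µM DAMGO. EC50 from a three-parameter logistic fit.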

| Compound | IC50 [1] [nM] | IC50 [2] [nM] | IC50 (Mu-type opioid receptor [3]) [nM] | NA [4] | EC50 (Mu-type opioid receptor [5]) [nM] |
| --- | --- | --- | --- | --- | --- |
| Brc1ccc2c(c1)[C@H]1c3cc(Br)ccc3[C@H](C2)N2CCC[C@@H]12 | 5020 | 7400 | 500 |  |  |
| CC(=O)Oc1ccc2c(c1)[C@H]1c3cc(OC(C)=O)ccc3[C@H](C2)N2CCC[C@@H]12 | 2900 | > 6000 | 220 |  |  |
| C[C@@H]1[C@H]2c3cc(Br)ccc3C[C@@H](c3ccc(Br)cc32)N1C | 8840 | 6920 | 360 |  |  |
| COc1cc2c(cc1OC)[C@H]1c3cc(OC)c(OC)cc3[C@H](C2)N(C)[C@@H]1C | > 10000 | > 10000 | > 10000 | inactive |  |
| CC(=O)Oc1ccc2c(c1)[C@H]1c3cc(OC(C)=O)ccc3[C@H](C2)N(CC2CC2)[C@@H]1C | 3300 | 2020 | 44 |  |  |
| CN1[C@@H]2Cc3ccccc3[C@@H](c3ccccc32)[C@@H]1CCCO | > 10000 | > 10000 | 1150 |  |  |
| C[C@@H]1[C@H]2c3cc(N4CCN(C)CC4)ccc3C[C@@H](c3ccc(N4CCN(C)CC4)cc32)N1CC1CC1 | 2040 | 1600 | 690 |  |  |
| CN1CC[C@]23CCCC[C@H]2[C@H]1Cc1ccc(O)cc13 [LEVORPHANOL] | 5.1 | 4 |  |  |  |
| C[C@@H]1[C@H]2c3ccccc3C[C@@H](c3ccccc32)N1Cc1ccccc1 | > 8800 | > 5800 | > 10000 |  |  |
| COc1ccc2c(c1)[C@H]1c3cc(OC)ccc3[C@H](C2)N(C)[C@@H]1C | > 10000 | > 10000 | 420 | inactive |  |
| C[C@H]1[C@H]2c3ccccc3C[C@H](c3ccccc32)N1C | > 10000 | > 10000 | 611 |  |  |
| CC(=O)Oc1ccc2c(c1)[C@H]1c3cc(OC(C)=O)ccc3[C@H](C2)N(C)[C@@H]1C | > 4700 | > 9500 | 200 |  |  |
| C[C@@H]1[C@H]2c3ccccc3C[C@@H](c3ccccc32)N1C | > 10000 | > 75000 | 230 |  |  |
| Oc1ccc2c(c1)[C@H]1c3cc(O)ccc3[C@H](C2)N2CCC[C@@H]12 | 3800 | 7200 | 130 |  |  |
| C[C@@H]1[C@H]2c3cc(Br)ccc3C[C@@H](c3ccc(Br)cc32)N1CC1CC1 | > 10000 | > 4900 | 2050 |  |  |
| c1ccc2c(c1)C[C@@H]1c3ccccc3[C@H]2[C@@H]2CCCCN12 | > 10000 | 7400 | 390 |  |  |
| Fc1ccc2c(c1)[C@H]1c3cc(F)ccc3[C@H](C2)N2CCC[C@@H]12 | > 10000 | > 6400 | 103 |  |  |
| CC(C)C[C@H]1[C@H]2c3ccccc3C[C@H](c3ccccc32)N1C | > 8700 | 2970 | 1010 |  |  |
| CC(C)[C@H]1[C@H]2c3ccccc3C[C@H](c3ccccc32)N1C | > 10000 | 3410 | 695 |  |  |

| Compound | IC50 [1] [nM] | IC50 [2] [nM] | IC50 (Mu-type opioid receptor [3]) [nM] | NA [4] | EC50 (Mu-type opioid receptor [5]) [nM] |
| --- | --- | --- | --- | --- | --- |
| C[C@@H]1[C@H]2c3cc(N4CCN(C)CC4)ccc3C[C@@H](c3ccc(N4CCN(C)CC4)cc32)N1C | 2500 | 3200 | 53 |  |  |
| COc1cc2c(cc1OC)[C@H]1c3cc(OC)c(OC)cc3[C@H](C2)N(CC2CC2)[C@@H]1C | > 10000 | > 10000 | > 10000 | inactive |  |
| C[C@@H]1[C@H]2c3cc(NCc4ccccc4)ccc3C[C@@H](c3ccc(NCc4ccccc4)cc32)N1C | 120 | 640 | 8 |  | 4300 |
| C[C@H]1N[C@@H]2Cc3ccccc3[C@H]1c1ccccc12 | > 10000 | > 10000 | 650 |  |  |
| C[C@@H]1[C@H]2c3cc(O)ccc3C[C@@H](c3ccc(O)cc32)N1CC1CC1 | 460 | 204 | 6.4 |  |  |
| COc1ccc2c(c1)[C@H]1c3cc(OC)ccc3[C@H](C2)N(CC2CC2)[C@@H]1C | 6630 | 5330 | 1030 |  |  |
| CN1[C@@H]2Cc3ccccc3[C@@H](c3ccccc32)[C@@H]1Cc1ccccc1 | 3440 | 1710 | 1050 |  |  |
| COc1cc2c(cc1OC)[C@@H]1c3cc(OC)c(OC)cc3[C@@H](C2)N(C)[C@H]1C | > 5700 | > 10000 |  | inactive |  |
| CC(=O)N1[C@H](C)[C@H]2c3ccccc3C[C@H]1c1ccccc12 | > 10000 | > 10000 | > 9500 |  |  |
| C[C@@H]1[C@H]2c3ccccc3C[C@@H](c3ccccc32)N1CC1CC1 | > 10000 | > 10000 | 1080 |  |  |
| C[C@@H]1[C@H]2c3cc(O)ccc3C[C@@H](c3ccc(O)cc32)N1C | 1300 | 961 | 16 |  |  |
| c1ccc2c(c1)C[C@H]1c3ccccc3[C@H]2[C@@H]2CCCN12 | > 7800 | 6100 | 59 |  |  |
| C[C@@H]1[C@H]2c3cc(N4CCOCC4)ccc3C[C@@H](c3ccc(N4CCOCC4)cc32)N1C | 7500 | > 10000 | 690 |  |  |
| C=CCN1[C@H](C)[C@H]2c3ccccc3C[C@H]1c1ccccc12 | > 9700 | > 4000 | 2000 |  |  |
| COc1ccc2c(c1)[C@H]1c3cc(OC)ccc3[C@H](C2)N2CCC[C@@H]12 | 4040 | > 10000 | 160 |  |  |
| C[C@@H]1[C@H]2c3cc(Nc4ccccc4)ccc3C[C@@H](c3ccc(Nc4ccccc4)cc32)N1CC1CC1 | 890 | 1200 | 82 |  |  |
| C[C@@H]1[C@H]2c3cc(NCc4ccccc4)ccc3C[C@@H](c3ccc(NCc4ccccc4)cc32)N1CC1CC1 | 49 | 31 | 7 |  |  |
| Brc1ccc(CNc2ccc3c(c2)[C@H]2c4cc(NCc5ccc(Br)cc5)ccc4[C@H](C3)N3CCC[C@@H]23)cc1 | 5300 | 7000 | 120 |  |  |
| C[C@@H]1[C@H]2c3cc(Nc4ccccc4)ccc3C[C@@H](c3ccc(Nc4ccccc4)cc32)N1C | 530 | 3600 | 56 |  |  |
